Compound activity (PubChem BioAssay)
Rows were chosen to be rich in hits. Some 2.7% of all compounds tested hit in one or more screens of this group.
pPAFAH FP inh: inhibitors of human plasma PAF acetylhydrolase (pPAFAH); recombinant pPAFAH, FP-rhodamine probe fluorescence polarization; AID 463082; Q13093; actives 1.5% (n = 330,000); inhibition, % at 3.39 µM;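 active = inhibition above the mean inhibition across the screen plus 3 SD, cut at about 25% in these data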;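 note: inhibitors block binding of the rhodamine activity-based probe so polarization drops; 0% = enzyme with DMSO and 100% = wells lacking pPAFAH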
Target sequence (Q13093 whole entry, looked up): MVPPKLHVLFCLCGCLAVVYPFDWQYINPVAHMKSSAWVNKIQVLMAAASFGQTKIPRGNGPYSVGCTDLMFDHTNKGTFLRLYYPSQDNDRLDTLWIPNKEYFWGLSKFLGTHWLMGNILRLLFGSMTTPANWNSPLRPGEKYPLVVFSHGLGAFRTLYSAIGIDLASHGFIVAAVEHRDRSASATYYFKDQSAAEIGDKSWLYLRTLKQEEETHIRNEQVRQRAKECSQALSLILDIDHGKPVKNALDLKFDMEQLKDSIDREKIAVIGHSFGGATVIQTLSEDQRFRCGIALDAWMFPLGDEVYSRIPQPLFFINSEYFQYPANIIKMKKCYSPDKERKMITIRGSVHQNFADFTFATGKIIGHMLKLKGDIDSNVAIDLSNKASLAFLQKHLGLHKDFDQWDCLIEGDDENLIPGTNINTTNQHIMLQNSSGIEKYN
PAFAH1B2 FP inh: PAFAH1B2 (human) inhibition; P68402; recombinant PAFAH1B2, FP-rhodamine activity probe, fluorescence polarization; inhibition, % at 3.39 µM; actives 1.2% (n = 340,000);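 active = inhibition above the mean of all tested compounds plus 3 SD, cut at about 24% in these data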;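 note: 0% = enzyme with DMSO and 100% = wells lacking PAFAH1B2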
ASAP1 GAP inh: ASAP1 ArfGAP inhibition; ASAP1-stimulated ARF1 GTP hydrolysis, GDP FP detection; inhibition, % at 16.5 µM; Q9ULH1; actives 0.19% (n = 360,000); in the data active = inhibition above about 25%;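 note: 0% = vehicle with enzyme and substrate and 100% = no enzyme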
PAFAH2 inh: inhibitors of human PAFAH2; inhibition, % at 3.39 µM; Q99487; recombinant PAFAH2, FP-rhodamine activity probe, fluorescence polarization; AID 492956; actives 0.99% (n = 340,000);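 active = inhibition above the mean over all tested compounds plus 3 SD, cut at about 30% in these data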;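 note: inhibitors block probe labeling of enzyme so polarization drops; 0% = enzyme with DMSO and 100% = wells lacking PAFAH2 protein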
ARFGAP1 inhibitor: rat ARFGAP1 inhibition. inhibition, % at 16.5 µM. Q62848. actives 0.26% (n = 360,000). AID 651572. Arfgap1-stimulated ARF1 GTP hydrolysis, GDP FP detection;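 active = inhibition above a per-plate limit, mean inhibition of low control wells plus 3 SD, cut at about 25% in these data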;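 note: 0% = DMSO wells with enzyme and 100% = wells lacking Arfgap1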
Target sequence (Q62848 1-136 limits assumed): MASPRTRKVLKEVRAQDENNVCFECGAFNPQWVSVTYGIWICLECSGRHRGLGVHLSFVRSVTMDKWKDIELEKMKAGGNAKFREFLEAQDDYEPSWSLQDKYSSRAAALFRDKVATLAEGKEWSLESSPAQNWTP
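Replicates: Single well per compound | Assay system: Truncated rat Arfgap1 GAP domain | Control set: No-Arfgap1 wells (100%) versus DMSO full-reaction wells (0%) | Times: Enzyme reaction 120 min at 25 °C after 20 min preincubation | Reagent: Human ARF1(Δ1-17)-GTP substrate | Measured by: Tracer-displacement fluorescence polarization with EDTA stop, 620/688 nm | Measure: Percent inhibition of Arfgap1-stimulated GTP hydrolysis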
PAFAH1B3 FP inh: blocks human PAF acetylhydrolase 1B catalytic subunit 3; inhibition, % at 3.39 µM; Q15102; recombinant PAFAH1B3, FP-rhodamine probe, fluorescence polarization; AID 492972; actives 0.28% (n = 340,000);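 active = inhibition above the screen-wide average of all tested compounds plus 3 SD, cut at about 25% in these data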;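 note: 0% = enzyme with DMSO only and 100% = wells lacking PAFAH1B3 protein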
pPAFAH confirm: confirmation of human plasma PAF acetylhydrolase (pPAFAH) inhibitors; shares compounds with pPAFAH FP inh; recombinant pPAFAH, FP-Rh probe fluorescence polarization; inhibition, % at 3.39 µM; actives 72% (n = 2,300);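 active = mean inhibition of the triplicate above the hit cutoff set for the earlier primary screen, cut at about 25% in these data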;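 note: 0% = enzyme with DMSO and 100% = wells lacking pPAFAH enzyme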
Numbers without * were called inactive; · = no result shown.

SMILES	pPAFAH FP inh	PAFAH1B2 FP inh	ASAP1 GAP inh	PAFAH2 inh	ARFGAP1 inhibitor	PAFAH1B3 FP inh	pPAFAH confirm
CCOC(=O)Cc1csc(SCC(=O)Nc2sc3c(c2C(N)=O)CCC3)n1	36.7*	7.1	-22.4	19.4	4.1	19.6	19.1
CCN1CCN(C(=S)Nc2ccsc2C(=O)OC)CC1	60.4*	3.6	5.5	-0.4	-3.9	6.9	4.1
Cc1ccccc1S(=O)(=O)Cc1ccc(C(=O)NCCCN2CCCC2)o1	35.3*	4.8	20.2	-8.3	1.6	-0.3	0.1
C=CCN1CC(=O)N2C(c3ccccc3)c3[nH]c4ccccc4c3C[C@H]2C1=O (stereo partly drawn)	·	5.3	0.5	16.9	-2.3	-0.4	·
O=C(COC(=O)C1CCC1)Nc1cccc(S(=O)(=O)N2CCOCC2)c1	-1.9	3.1	2.4	9.5	6.8	-3.1	·
CCOc1ccc(/C=C/C(=O)c2cc(Br)ccc(=O)c2O)cc1	37.8*	-2.0	-2.5	16.2	4.5	10.8	27.7*
COc1ccccc1CCn1cnc(-c2cccc(Br)c2)c1CC(C)C	·	·	-8.1	·	-5.0	·	·
O=C(Oc1ccc(Oc2ccccc2)cc1)N1CCC(O)CC1	93.6*	-2.2	9.6	25.8	6.1	1.3	92.4*
O=C(NCCc1ccccc1Cl)[C@@H]1CCCN1C(=O)[C@@H](NC(=O)N1CCOCC1)C1CCCCC1	·	·	-6.5	·	-6.3	·	·
CC1=C([N+](=O)[O-])C(c2cccc(Br)c2)C2=C(N1)c1ccccc1C2=O (stereo not drawn)	37.8*	6.5	8.7	5.0	-4.7	3.4	25.9*
COc1cc(CNCc2ccncc2)cc(Br)c1OCc1ccccc1F	3.0	-1.1	13.2	-7.1	-4.2	9.7	·
N#Cc1c(NCCCO)nc(-c2ccccc2)c2c1CCCC2	35.5*	8.4	-1.9	-2.4	8.3	2.0	14.7
CCOCCn1c(=O)c2c(nc3n2CCCN3Cc2ccccc2)n(C)c1=O	41.5*	2.1	4.9	0.8	-12.1	1.1	2.7
CCN(CC)c1ccc(-c2nn3c(-c4n[nH]c5c4CCC5)nnc3s2)cc1	35.2*	2.3	-2.5	20.0	13.8	2.5	45.4*
N#C/C(=C\c1ccc(O)c(O)c1)C(=O)Nc1cccc2ncccc12	52.1*	10.3	18.0	49.3*	4.7	15.2	69.5*
CN(C)c1ccc(N(C)C)c(C(O)(c2ccccc2)c2ccccc2)c1	·	·	-9.4	·	-1.4	·	·
Cc1ccc([C@@H]2CC(=O)[C@@H]3CN(S(=O)(=O)c4ccc(C)cc4)[C@H](c4cccc(Cl)c4)C[C@@H]3N2S(=O)(=O)c2ccc(Cl)cc2)cc1	·	·	7.0	·	-2.4	·	·
COc1ccc(N2CCN(C(=O)COC(=O)c3cccc(S(=O)(=O)Nc4cccc(C)c4)c3)CC2)cc1	40.5*	-4.2	-2.6	3.5	6.1	1.7	43.6*
CCN1/C(=C/C=C/c2oc3ccc(-c4ccccc4)cc3[n+]2CC)Oc2ccc(-c3ccccc3)cc21	59.4*	26.3*	19.3	28.8	7.9	18.7	12.5
O=C(NCCCNc1ccc(C(F)(F)F)cc1[N+](=O)[O-])c1ccc(F)cc1	-0.7	5.5	-9.9	-0.9	4.2	3.9	·
Cc1ccc(NC(=O)COC(=O)CCc2ccc(S(=O)(=O)N3CCOCC3)cc2)cc1C	6.5	4.5	-5.1	4.0	7.6	-2.5	·
CCOc1ccc2nc(NC(=O)CSc3nc4c(c(=O)n(C)c(=O)n4C)n3C(C)C)sc2c1	-3.5	2.5	16.4	-2.1	13.2	1.0	·
CC(=O)N=Cc1c(C)c(C#N)c(=O)n(C)c1O	3.5	2.5	1.9	-3.9	1.9	2.2	·
CCOC(=O)c1csc(NC(=O)CSc2nnnn2-c2ccc3c(c2)OCCO3)n1	6.2	-0.1	7.2	1.9	4.0	4.1	·
Nc1nc(SCc2ccccc2)n[nH]1	46.7*	2.1	-1.2	-0.4	2.6	-4.0	1.4
SMILES	pPAFAH FP inh	PAFAH1B2 FP inh	ASAP1 GAP inh	PAFAH2 inh	ARFGAP1 inhibitor	PAFAH1B3 FP inh	pPAFAH confirm
COc1ccc(S(=O)(=O)N2CCCCCC2)cc1NC(=O)CN1C(=O)NC(C)(c2ccc(C)cc2)C1=O (stereo not drawn)	12.7	-3.0	2.7	-2.0	1.4	9.0	·
N#CCN(CC#N)C(=O)C1c2ccccc2Oc2ccccc21	62.2*	1.9	15.3	5.2	8.4	12.3	2.6
COc1ccccc1C(=O)N1CCC2CCN(C(=O)OC(C)(C)C)C2C1 (stereo not drawn)	·	·	5.0	·	6.0	·	·
CC(=O)c1c(C)n(C)c2ccc(OC(=O)c3ccco3)cc12	4.5	1.2	10.1	-5.2	-1.0	0.9	·
C[C@H](CO)N1C[C@H](C)[C@@H](CN(C)S(=O)(=O)c2ccc(Oc3ccccc3)nc2)OCc2cn(nn2)CCCC1=O	·	·	-8.6	·	-2.1	·	·
CCOC(=O)c1c(-c2ccc(C)c(C)c2)csc1NC(=O)C1CC=CCC1C(=O)O (stereo not drawn)	40.5*	2.0	-0.6	18.4	-0.3	-2.7	38.6*
CCOC(=O)c1cc(C#N)c(SCC(N)=O)[nH]c1=O	50.6*	4.8	8.1	9.2	5.1	19.0	1.0
CCc1ccc(/C=C/C(=O)c2cc(Br)ccc(=O)c2O)cc1	70.0*	18.8	-7.7	34.2*	-13.7	0.8	42.9*
CCOC(=O)COc1cc2c(C(=O)OCC)c(C)oc2cc1Br	7.9	4.8	-11.1	1.1	14.7	3.8	·
CCOC(=O)NC(NCC(O)c1ccccc1)(C(F)(F)F)C(F)(F)F (stereo not drawn)	7.8	-1.1	3.6	-6.5	3.2	6.8	·
FC(F)(F)c1ccccc1Cc1c(-c2ccco2)nc2c3ccccc3ccn12	·	·	-2.9	·	-0.9	·	·
O=C(O)c1ccccc1Nc1cccc(OCc2ccc3ccccc3n2)c1	35.7*	8.6	-7.0	10.9	-2.6	6.8	31.3*
C=CCN1CC(COCCCC)Oc2ccc(Cl)cc2S1(=O)=O (stereo not drawn)	·	·	5.8	·	7.8	·	·
O=C(NC(=S)NNC(=O)c1cc2ccccc2cc1O)c1ccco1	38.6*	4.8	1.3	15.6	-0.4	14.9	36.7*
O=C(NCCc1ccccc1)c1ccc2c(=O)[nH]c3c(C(=O)NCC4CCCO4)sc(=S)n3c2c1 (stereo not drawn)	70.7*	49.6*	1.9	21.7	5.2	30.2*	83.9*
CC(CN1CCOCC1)OC(=O)Cc1ccc(Cl)cc1 (stereo not drawn)	53.6*	9.0	-3.5	-10.3	9.0	4.9	5.2
COCCN1CCCc2nc(-c3ccc(Br)cc3)ccc21	·	·	-2.6	·	-3.1	·	·
Cc1ccc(N=Nc2ccc(O)c3ncccc23)cc1	34.6*	4.5	-8.3	-11.8	-5.8	1.4	22.6
NS(=O)(=O)c1cccc(NS(=O)(=O)c2ccc(/C=C/C(=O)OCC(=O)c3ccc(Br)cc3)cc2)c1	6.2	2.4	1.9	1.5	-1.2	1.6	·
CCCCOCC1CN(CCCC)S(=O)(=O)c2c(cccc2N2CCCCC2)O1 (stereo not drawn)	·	·	8.4	·	-6.1	·	·
